{"source": "ChEMBL document CHEMBL4699498", "about": "(J Med Chem, 2020)", "key": {"[1]": {"experiment": "Plasma concentration in ICR mouse at 25 mg/kg, ip at 0.25 hrs postinjection by LC-tandem mass spectrometry analysis", "format": "ADME, organism-based"}, "SW-620": {"tested_on": "SW-620", "experiment": "Potentiation of MMS induced cytotoxicity against human SW-620 cells preincubated for 1 hr followed by addition of MMS measured after 5 days by CCK-8 assay", "format": "functional, cell-based", "conditions": "dose nM 3-300, time 1.0 hrs", "how_it_was_run": "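SW620 cells (1000/well) were attached for 24 h, then preincubated 1 h with DMSO or a single compound concentration (3, 10, 100 or 300 nM). MMS was then added at 0-15 μg/mL (final concentration not stated). Incubation ran 5 days, followed by CCK-8 read at 450 nm. Growth was expressed as % of DMSO-only wells, mean of three wells.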"}, "CAPAN-1 [2]": {"tested_on": "CAPAN-1", "experiment": "Induction of DNA damage in human Capan1 cells assessed as increase in gammaH2AX foci formation incubated for 24 hrs by Western blot analysis", "format": "functional, cell-based", "conditions": "dose microM 0.1-10, time 24.0 hrs", "how_it_was_run": "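MDA-MB-436 (BRCA1-/-) or Capan-1 (BRCA2-/-) cells were treated 24 h at the indicated concentrations. Lysis was in RIPA buffer with protease inhibitors, and 20-30 μg protein was run on SDS-PAGE. Blots were probed for γH2AX, with β-tubulin as the loading control, and detected by ECL.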"}, "MDA-MB-436": {"tested_on": "MDA-MB-436", "experiment": "Antiproliferative activity against human MDA-MB-436 cells assessed as cell growth inhibition incubated for 7 days by CCK-8 assay", "format": "functional, cell-based", "conditions": "MDA-MB-436, 168 h", "how_it_was_run": "(§1)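 Cells were sub-cultured at least twice and seeded for 24 h before dosing. Compounds came from 10 mM DMSO stocks, given as 10 points of 3-fold serial dilution starting at 10-20 μM. Incubation was about 7 days (Capan-1 13 days) at 37 °C, 5% CO2. Read-out was CCK-8 absorbance at 450 nm, as % growth versus DMSO wells (duplicate wells). IC50 was fitted by nonlinear regression; three independent experiments.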"}, "[3]": {"target": "T1, Protein cereblon/Poly [ADP-ribose] polymerase 1 (Homo sapiens, UniProt P09874+Q96SW2)", "experiment": "Protac activity at CRBN/PARP1 in human 22Rv1 cells assessed as induction of PARP1 degradation at 30 nM incubated for 1 to 24 hrs by Western blot analysis", "format": "cell-based", "conditions": "time hrs 1-24"}, "[4]": {"target": "T1, Protein cereblon/Poly [ADP-ribose] polymerase 1", "experiment": "Protac activity at CRBN/PARP1 in human SW-620 cells assessed as induction of PARP1 degradation at 30 nM measured after 2 hrs by Western blot analysis"}, "[5]": {"experiment": "Plasma concentration in ICR mouse at 25 mg/kg, ip at 1 hr postinjection by LC-tandem mass spectrometry analysis", "format": "ADME, organism-based", "how_it_was_run": "(§2)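 Female ICR mice (20-23 g, 6-7 weeks old, n = 3) received a single 25 mg/kg intraperitoneal dose formulated in 5% DMSO/15% Solutol HS15/80% D5W. Plasma was sampled at 0.5, 1, 2, 4, 6, 8 and 24 h and protein-precipitated with methanol. Compound was quantified by LC-MS/MS against a standard curve.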"}, "[6]": {"experiment": "Plasma concentration in ICR mouse at 25 mg/kg, ip at 24 hrs postinjection by LC-tandem mass spectrometry analysis", "format": "ADME, organism-based", "how_it_was_run": "as §2"}, "[7]": {"target": "T1, Protein cereblon/Poly [ADP-ribose] polymerase 1", "experiment": "Protac activity at CRBN/PARP1 in human MDA-MB-436 cells assessed as induction of PARP1 degradation at 30 nM incubated for 24 hrs in presence of proteasome inhibitor carfilzomib by Western blot analysis"}, "LNCaP": {"tested_on": "LNCaP", "experiment": "Antiproliferation activity against human LNCAP assessed as cell growth inhibition incubated for 7 days by CCK-8 assay", "format": "functional, cell-based", "conditions": "time 7.0 day", "how_it_was_run": "as §1"}, "[8]": {"target": "T1, Protein cereblon/Poly [ADP-ribose] polymerase 1", "experiment": "Protac activity at CRBN/PARP1 in human SW-620 cells assessed as induction of PARP1 degradation at 30 nM incubated for 24 hrs in presence of 0.1 to 1 uM CRBN ligand pomalidomide by Western blot analysis", "format": "cell-based"}, "[9]": {"target": "T1, Protein cereblon/Poly [ADP-ribose] polymerase 1", "experiment": "Protac activity at CRBN/PARP1 in human MDA-MB-436 cells assessed as induction of PARP1 degradation at 30 nM incubated for 24 hrs in presence of 0.1 to 1 uM CRBN ligand pomalidomide by Western blot analysis"}, "[10]": {"target": "T1, Protein cereblon/Poly [ADP-ribose] polymerase 1", "experiment": "Protac activity at CRBN/PARP1 in human LNCaP cells assessed as induction of PARP1 degradation at 30 nM incubated for 1 to 24 hrs by Western blot analysis", "format": "cell-based", "conditions": "time hrs 1-24"}, "[11]": {"target": "T1, Protein cereblon/Poly [ADP-ribose] polymerase 1", "experiment": "Protac activity at CRBN/PARP1 in human SW-620 cells assessed as induction of PARP1 degradation at 30 nM measured within 1 hr by Western blot analysis", "format": "cell-based", "conditions": "time hrs <=1", "how_it_was_run": "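Time course at 30 nM in MDA-MB-436 or SW620 cells; PARP1 immunoblotted at successive time points, β-tubulin as loading control.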"}, "[12]": {"target": "T1, Protein cereblon/Poly [ADP-ribose] polymerase 1", "experiment": "Protac activity at CRBN/PARP1 in human Capan1 cells assessed as PARP1 protein degradation at 1 to 10 nM incubated for 24 hrs by western blot analysis", "format": "cell-based", "conditions": "CAPAN-1, dose nM 1-10, time 24.0 hrs", "how_it_was_run": "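Capan-1 cells were treated 24 h (1-1000 nM, or a wider dose range for DC50). Lysis was in RIPA buffer with protease inhibitors, and 20-30 μg protein was blotted. PARP1 was normalized to β-tubulin and to DMSO control, quantified by densitometry. DC50 came from two independent experiments.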"}, "CAPAN-1 [13]": {"tested_on": "CAPAN-1", "experiment": "Antitumor activity against Capan1 cells xenografted in Balb/c mouse assessed as tumor growth inhibition at 25 mg/kg, ip administered 5 times a week for 3 weeks", "format": "functional, organism-based", "how_it_was_run": "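Male BALB/c nude mice (5-6 weeks old) carried subcutaneous Capan-1 xenografts (5×10^6 cells, right armpit). At ~150 mm³ they were randomized (6 per group). Dosing was 100 mg/kg by oral gavage daily for 21 days, or 25 mg/kg intraperitoneally 5 times a week for 3 weeks. Vehicle was 5% DMSO/20% PEG400/10% Cremophor EL/65% saline. Tumor volume was (length/2)×width², measured 2-3 times weekly.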"}, "[14]": {"target": "T1, Protein cereblon/Poly [ADP-ribose] polymerase 1", "experiment": "Protac activity at CRBN/PARP1 in human MDA-MB-436 cells assessed as reduction in PARP1 protein level at 0.01 to 10 uM incubated for 12 hrs by western blot analysis", "format": "cell-based", "conditions": "dose microM 0.01-10, time 12.0 hrs", "how_it_was_run": "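MDA-MB-436 or SW620 cells dosed at 1, 10, 100, 1000 nM and 10 µM for 12 h; PARP1 assessed by western blot of RIPA lysates (20-30 µg protein), β-tubulin as loading control.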"}, "CAPAN-1 [15]": {"tested_on": "CAPAN-1", "experiment": "Antiproliferative activity against human CAPAN-1 cells assessed as cell growth inhibition incubated for 13 days by CCK-8 assay", "format": "functional, cell-based", "conditions": "CAPAN-1, 312 h", "how_it_was_run": "as §1"}, "[16]": {"target": "T1, Protein cereblon/Poly [ADP-ribose] polymerase 1", "experiment": "Protac activity at CRBN/PARP1 in human PC-3 cells assessed as induction of PARP1 degradation measured after 24 hrs by Western blot analysis", "format": "cell-based", "how_it_was_run": "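Concentration-response over a wide range, 24 h exposure; PARP1 quantified by western blot and normalized to β-tubulin density; DC50 derived from two biologically independent experiments.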"}}, "note": "Active and inactive are the calls of the source. The calls are words filed in the database; no cut-off is given here.", "data": [{"smiles": "O=C(CCCCCCCCCCC(=O)N1CCN(C(=O)c2cc(Cc3n[nH]c(=O)c4ccccc34)ccc2F)CC1)NCCNc1cccc2c1C(=O)N(C1CCC(=O)NC1=O)C2=O", "note": "(centres undefined)", "values": [{"measurement": "concentration at 0.25 h", "setting": "[1]", "result": 2100, "unit": "nM"}, {"measurement": "Activity", "setting": "SW-620", "result": "Dose-dependent effect"}, {"measurement": "Activity", "setting": "CAPAN-1 [2]", "result": "Dose-dependent effect"}, {"measurement": "IC50", "setting": "MDA-MB-436", "result": 19, "unit": "nM"}, {"measurement": "Activity", "setting": "[3]", "result": "Active"}, {"measurement": "Activity", "setting": "[4]", "result": "Active"}, {"measurement": "concentration at 1 h", "setting": "[5]", "result": 1830, "unit": "nM"}, {"measurement": "concentration at 24 h", "setting": "[6]", "result": "> 10", "unit": "nM"}, {"measurement": "Activity", "setting": "[7]", "result": "inactive"}, {"measurement": "Activity", "setting": "LNCaP", "result": "Active"}, {"measurement": "Activity", "setting": "[8]", "result": "inactive"}, {"measurement": "Activity", "setting": "[9]", "result": "inactive"}, {"measurement": "Activity", "setting": "[10]", "result": "Active"}, {"measurement": "Activity", "setting": "[11]", "result": "Active"}, {"measurement": "Activity", "setting": "[12]", "result": "Active"}, {"measurement": "Activity", "setting": "CAPAN-1 [13]", "result": "Active"}, {"measurement": "Activity", "setting": "[14]", "result": "Active"}, {"measurement": "IC50", "setting": "CAPAN-1 [15]", "result": 56, "unit": "nM"}, {"measurement": "DC50", "setting": "[16]", "result": 0.578, "unit": "nM"}]}]}
